Assay results gathered from unrelated publications.
Protocols differ between the studies behind these lines.
Target: Serine/threonine-protein kinase pim-2 (PIM2, Homo sapiens, UniProt Q9P1W9)

SMILES | effect on | action | method | concentration | quantity | value
CCCCC(=O)Nc1ccc(-c2ccc3ncn(CCC)c(=O)c3c2)cn1 | binding | – | competition with immobilised ligand | 0.5 µM | remaining binding | 100%
CN1CCN(C(=O)c2ccc(NC(=O)Nc3ccc(N(C)c4ccnc(Nc5ccc(CS(C)(=O)=O)cc5)n4)cc3)cc2)CC1 | binding | – | – | 1 µM | remaining binding | 100%
C#Cc1cnc(Nc2ccnc(CO)c2)nc1Nc1ccccc1S(C)(=O)=NC#N (stereo not shown) | cell-free assay | – | – | 1 µM | remaining signal | 100%
CC#CC(=O)N1CCC[C@H]1c1nc(-c2ccc(C(=O)Nc3ccccn3)cc2)c2c(N)nccn12 | enzyme activity | inhibitor | – | 1 µM | inhibition | 0%
C1=C/COCc2cc(ccc2OCCN2CCCC2)Nc2nccc(n2)-c2cccc(c2)COC/1 | binding | – | – | 0.1 µM | remaining binding | 100%
COc1ccc2oc(-c3ccc4nc(N)oc4c3)c/c(=N\c3ccccc3NC(=O)CCN)c2c1 | binding | – | – | 1 µM | remaining binding | 103%
C=CC(=O)N1CCC[C@@H](n2nc(-c3ccc(Oc4ccccc4)cc3)c3c(N)ncnc32)C1 | enzyme activity | inhibitor | – | 1 µM | inhibition | 3%
Cc1ccc(NC(=O)c2ccnc(C(F)(F)F)c2)cc1-c1cc(OCCO)nc(N2CCOCC2)c1 | binding | – | – | 1 µM | remaining binding | 82%
C#Cc1cc(-c2cc(Nc3nc(N[C@@H](C)c4ccc(F)cn4)ncc3Cl)n[nH]2)ccc1C=O | enzyme activity | inhibitor | – | 0.2 µM | inhibition | 2.74%
N#Cc1ccc(NC(=O)Nc2ccccc2)cc1 | cell-free assay | – | competition with immobilised ligand | 25 µM | remaining binding | 100%
